Hits are enriched below; roughly 1.8% of the tested compounds scored in any of these assays.
M5 ag: CHRM5 agonism in calcium assay; CHO-K1 hM5 cells, Fluo-8 calcium fluorescence; 0% DMSO wells, 100% maximal acetylcholine response; activation, % at 3 µM; 360,000 tested, 0.19% active;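 active means activation above the run's mean over test compounds plus 3 SD, cut at about 23% in these data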;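 further: signal is peak over basal fluorescence ratio across the kinetic read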
M4 ag: CHRM4 agonism in calcium assay; P08173; CHO-K1 hM4/Gqi5, Fluo-8 calcium fluorescence; vehicle 0%, full acetylcholine response 100%; activation, % at 3 µM; 360,000 tested, 0.14% active;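 active means activation above the run mean over all test wells plus 3 SD, cut at about 32% in these data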;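 further: peak over basal fluorescence ratio per well then scaled between controls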
Target sequence (P08173 whole entry, looked up): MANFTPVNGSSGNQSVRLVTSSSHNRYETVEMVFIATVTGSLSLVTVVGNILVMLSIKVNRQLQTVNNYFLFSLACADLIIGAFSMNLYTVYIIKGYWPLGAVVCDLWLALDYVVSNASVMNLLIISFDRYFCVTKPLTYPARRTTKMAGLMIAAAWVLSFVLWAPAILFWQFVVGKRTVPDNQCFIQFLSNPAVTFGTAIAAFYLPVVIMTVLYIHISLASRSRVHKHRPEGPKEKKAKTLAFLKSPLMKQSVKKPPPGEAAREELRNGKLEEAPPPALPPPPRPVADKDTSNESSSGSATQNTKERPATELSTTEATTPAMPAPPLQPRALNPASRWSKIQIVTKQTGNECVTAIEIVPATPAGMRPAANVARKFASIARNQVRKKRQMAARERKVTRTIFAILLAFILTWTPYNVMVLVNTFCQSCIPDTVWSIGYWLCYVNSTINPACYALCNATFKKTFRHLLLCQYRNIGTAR
CHRM4 antagonist: CHRM4 antagonism in calcium assay; P08173; CHO-hM4 cells, ACh EC80, Fluo-8 calcium fluorescence; inhibition, % at 3 µM; 360,000 tested, 0.73% active;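 active means inhibition above its plate's cutoff, the mean inhibition of sample wells plus 3 SD, cut at about 27% in these data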
M4 PAM: positive allosteric modulators of human muscarinic M4 receptor; activation, % at 3 µM; AID 624126; CHO-K1 hM4/Gqi5, Fluo-8 calcium fluorescence, ACh EC20; 0% = ACh EC20, 100% = maximal ACh; 360,000 tested, 0.4% active;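 active means activation above its plate's cutoff, the mean activation of sample wells plus 3 SD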
M5 PAM: CHRM5 positive allosteric modulation | P08912 | CHO-K1 hM5, Fluo-8 calcium, ACh EC20 PAM; 0% = ACh EC20, 100% = ACh EC100 | activation, % at 3 µM | 360,000 tested, 0.3% active;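 active means activation above the run cutoff, the mean activation of all test compounds plus 3 SD, cut at about 18% in these data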
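System: CHO-K1 cell line with stable human muscarinic M5 receptor expression | Also added: EC20 acetylcholine as agonist stimulus | Compound: One concentration, 3 µM final (nominal) | Timing: Fluo-8 loading 80 min at 37 °C plus 30 min room temperature | Measured by: Fluo-8 calcium dye fluorescence, kinetic read | Read-out basis: % activation, ACh-normalized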
M5 antag: antagonists of human muscarinic M5 receptor (CHRM5); P08912; CHO-hM5 cells, Fluo-8 calcium fluorescence, ACh EC80; inhibition, % at 3 µM; 360,000 tested, 0.59% active; AID 624040;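 active means inhibition above a per-plate cutoff, the mean of that plate's test compounds plus 3 SD, cut at about 27% in these data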
Numbers stand for hits; 0 = inactive; ! = not active in a repeat.

SMILES	M5 ag	M4 ag	CHRM4 antagonist	M4 PAM	M5 PAM	M5 antag
CCN1CCN(C(=O)/C=C/c2ccc(OC)cc2)CC1	0	0	0	12.4	0	0
CC(=O)Nc1ccc(Sc2ncccc2C(=O)Nc2ccc(OC(F)(F)F)cc2)cn1	75.9	141.9	73.4	0	0	56.9
COc1cccc(CNC(=O)COC(=O)c2ccc(N3CCCC3=O)cc2)c1	0	0	0	0	0	0
COc1ccc(C(=O)OCC[N+]2(C)CCOCC2)cc1	0	0	0	0	0	0
C[C@@H]1CN([C@H](C)CO)C(=O)CCCn2nncc2CO[C@H]1CN(C)CC1CC1	0	0	0	0	0	0
O=C(NNC(=O)C1CCC1)c1ccc(F)cc1	0	0	0	0	0	0
CCc1ccc(OCc2nnc(SCc3ccc(C(=O)O)cc3)o2)cc1	0	0	0	27.1	0	0
CCCCN1C(=N)N([C@@H](C)CN2CCC[C@H]2CN2C(N)=NC[C@@H]2Cc2ccccc2)C[C@H]1Cc1ccccc1	0	0	40.1	0	0	0
O=C(COC(=O)CCS(=O)(=O)c1ccccc1)Nc1ccc(N2CCCCC2)cc1	0	0	0	23	0	0
OC[C@@H]1CN(Cc2ccc(-c3ccccc3)cc2)C[C@H](n2cnc3c(NC4CCC4)ncnc32)O1	0	0	28	0	0	29
CN1C(=O)/C(=C/c2coc3ccc(O)cc3c2=O)SC1=S	0	0	0	0	0	0
O=[N+]([O-])c1cc2c(cc1Br)-c1ccccc1C2	0	0	0	0	0	0
O=C(Nc1nc(-c2ccc(F)c(F)c2)cs1)Nc1ccc(F)cc1F	0	0	0	0	0	0
Cn1cc(-c2csc(C(O)c3ccc(F)cc3)n2)cn1 (centres undefined)	0	0	0	0	0	0
CCN(CC)CC(=O)Nc1c(C)cccc1C	0	0	27.3!	0	0	0
O=C(Cc1ccccc1Cl)c1ccccc1	0	0	0	27	0	0
CC(=O)NCCNC(=O)c1ccc(CSc2nc3ccccc3s2)cc1	0	0	39.4	0	0	0
COc1ccc(-c2nc3c(Br)c(N)c(Br)cc3o2)cc1	0	0	26.8	29.1	0	0
C#CCNC(=O)C[C@@H]1C[C@@]2(C(=O)OCC)CCC=C2N(Cc2ccco2)C1=O	0	0	0	28.1	0	0
O=c1oc2c(CN3CCOCC3)c(O)ccc2c2c1CCC2	0	0	0	0	0	0
COc1cccc2cc(-c3ccccc3)oc12	0	0	0	0	0	0
CCOC(=O)C1(CCc2ccccc2)CCN(C2Cc3ccccc3C2)CC1	0	0	0	0	0	41
C(=N\Nc1nc(-c2ccccc2)cs1)/c1ccncc1	0	0	0	0	0	0
CCCCCCCCCCOC(=O)Cn1c(COc2ccc(OC)cc2)[n+](C)c2ccccc21	0	0	32.3!	0	0	27.7!
CCC[N+]1(CC#CC(O)(c2ccccc2)C2CCCCC2)CCCCC1 (centres undefined)	0	0	97	0	0	99
SMILES	M5 ag	M4 ag	CHRM4 antagonist	M4 PAM	M5 PAM	M5 antag
Cc1ccc(C)c(Cn2nnc(C(=O)Nc3ccc4c(c3)OCCO4)c2N)c1	36	0	0	0	0	0
Cc1ccc(N2C(=O)[C@@H]3[C@H](C2=O)C2c4ccccc4C=NN2[C@@H]3C(=O)c2ccc(Cl)cc2)cc1 (some centres undefined)	0	0	0	0	0	27
C=CCN1C=CC(=CC=C(C#N)C#N)C=C1	27.9	0	0	0	0	0
CCn1c(=O)c2sccc2n(Cc2ccccc2)c1=O	0	0	0	0	0	0
Cc1nc(NS(=O)(=O)c2ccccc2)sc1NC(=O)OCCN(C)C	27	0	0	0	0	0
Cc1ccc(N(CC(=O)NC(C)(C)C)C(=O)CCC(=O)Nc2ccccn2)cc1	0	0	0	0	0	0
COc1ccc(C(N)c2csc(Nc3ccc(C(=O)NCCCO)cn3)n2)cc1 (centres undefined)	0	0	0	0	0	0
O=c1n(Cc2ccccc2)c(O)c2n1Cc1ccccc1N=C2c1ccc(C(F)(F)F)cc1	0	0	0	0	0	0
CN(Cc1ccccc1)c1nc2c(c(=O)n(C)c(=O)n2C)n1CCCc1ccccc1	0	0	26.8	0	0	0
Cc1ccc(-c2csc(N/N=C/c3ccco3)n2)cc1	0	0	0	0	0	0
CCOc1ncccc1C(=O)Nc1cccc(S(=O)(=O)N2CCOCC2)c1	0	0	0	0	0	0
O=C1NC[C@H](Cc2ccccc2)N(CC2CCN(CCCCc3ccccc3)CC2)C1=O	0	0	0	0	0	0
C[C@@H]1COC(=O)[C@H](Cc2ccc(F)cc2)CC/C=C\C[C@@H](CC(=O)NCCO)C(=O)N1	0	0	0	0	0	0
COc1ccc(CN(C)C(=O)c2cc(-c3ccccc3)nc3ccc(C)cc23)c(OC)c1	0	0	31	0	0	0
COc1ccc(-c2c(C)oc3c(CN4CCOCC4)c(O)ccc3c2=O)cc1OC	0	0	0	0	0	0
CCN(CC)c1ccc(C(=O)NNC(=O)CNC(=O)c2cccs2)cc1	0	0	0	0	0	0
COc1ccc(CCNC(=O)Cn2c(=O)n(-c3ccc(C)c(F)c3)c(=O)c3sccc32)cc1OC	0	0	0	31.7	0	0
Cc1n(Cc2ccccc2)c2cc([N+](=O)[O-])ccc2[n+]1Cc1ccccc1	0	0	0	0	0	0
COc1ccc(OC)c(NC(=O)CSc2nnc(-c3cnccn3)n2C)c1	0	0	0	0	0	0
COCC(=O)NNS(=O)(=O)c1ccccc1[N+](=O)[O-]	0	0	0	0	20	0
CN(C)CCN1C(=O)C(=O)/C(=C(/O)c2ccc(F)cc2)C1c1ccccc1F (centres undefined)	0	0	0	0	0	29
C=CCn1c(C)cc(C(=O)CSc2nc3ccccc3c(=O)[nH]2)c1C	0	0	0	0	0	0
Cc1ccc2nc(C)cc(C(=O)NC3CCCCCC3)c2c1	0	0	0	25	0	0
O=C(COc1ccc(Cl)cc1Cl)NCc1ccncc1	0	0	30	0	0	0
Cc1ccc(-c2cc(C(=O)Nc3cc(C)ccc3O)no2)cc1	0	0	0	0	0	0
CC1(C)Cc2ccccc2C(c2cc3ccccc3oc2=O)=N1	0	0	0	0	0	0
